In assay [1] the test system is Bacillus subtilis. The assay can be described thus: Antimicrobial activity against Bacillus subtilis ATCC 6633 assessed as inhibition zone at 37 degC for 24 hrs by agar diffusion method. In kind it is functional. Summed up:
(§1)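 Well diffusion: 50 μL of a 1.0 mM solution in DMSO:MeOH (1:9) filled into 9 mm wells cut in Standard I Nutrient Agar or Mueller Hinton II Agar. Plates incubated at 37 °C for 24 h, then growth inhibition zone read in mm. Partially clear zones, or colonies within the zone, recorded as p.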
(A growth-free zone around the sample is the usual read-out of agar diffusion tests.)

Assay [2] concerns Bacillus subtilis. Kind of assay: Antimicrobial activity against Bacillus subtilis ATCC 6633 assessed as partially clear inhibition zone at 37 degC for 24 hrs by agar diffusion method. In kind it is functional. The method in brief: as §1
Assay [3] relates to Staphylococcus aureus. Kind of assay: Antimicrobial activity against Staphylococcus aureus SG511 assessed as inhibition zone at 37 degC for 24 hrs by agar diffusion method. In kind it is functional. The method in brief:
as §1

In assay [4] the test system is Staphylococcus aureus. The assay can be described thus: Antimicrobial activity against Staphylococcus aureus Efs1 assessed as inhibition zone at 37 degC for 24 hrs by agar diffusion method. In kind it is functional. Summed up:
(§2)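 Each solution at 2.0 mM in DMSO:MeOH (1:9), 50 μL filled into 9 mm agar wells (Standard I Nutrient or Mueller Hinton II Agar). Incubation at 37 °C for 24 h. Inhibition zone diameter measured in mm; a partially clear zone or colonies inside the zone noted as p.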

Assay [5] relates to Staphylococcus aureus. Kind of assay: Antimicrobial activity against Staphylococcus aureus Efs4 assessed as inhibition zone at 37 degC for 24 hrs by agar diffusion method. It counts as functional. The method in brief: as §2
For assay [6], the system named is Staphylococcus aureus. The assay can be described thus: Antimicrobial activity against methicillin-resistant Staphylococcus aureus 134/93 assessed as inhibition zone at 37 degC for 24 hrs by agar diffusion method. It counts as functional. Summed up: (§3)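 Agar well diffusion. Each 9 mm well in nutrient or Mueller Hinton II agar received 50 μL of a 2.0 mM solution in DMSO:MeOH (1:9). Plates were incubated at 37 °C for 24 h. The inhibition zone diameter was read in mm, including the 9 mm well. A "p" marks a partially clear zone or colonies inside the zone.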

The test system of assay [7] is Enterococcus faecalis. Kind of assay: Antimicrobial activity against vancomycin-resistant Enterococcus faecalis 1528 assessed as inhibition zone at 37 degC for 24 hrs by agar diffusion method. It counts as functional. The method in brief: as §3
In assay [8] the test system is Micrococcus luteus. The assay can be described thus: Antimicrobial activity against Micrococcus luteus ATCC 10240 assessed as inhibition zone at 37 degC for 24 hrs by agar diffusion method. It counts as functional. The method in brief:
as §1

Assay [9] concerns Pseudomonas aeruginosa. Kind of assay: Antimicrobial activity against Pseudomonas aeruginosa K799/WT assessed as partially clear inhibition zone at 37 degC for 24 hrs by agar diffusion method. It counts as functional. The method in brief:
as §3

Assay [10] relates to Pseudomonas aeruginosa. Kind of assay: Antimicrobial activity against Pseudomonas aeruginosa K799/61 assessed as inhibition zone at 37 degC for 24 hrs by agar diffusion method. It counts as functional. The method in brief:
as §2

The subject of assay [11] is Escherichia coli. The assay can be described thus: Antimicrobial activity against Escherichia coli SG458 assessed as inhibition zone at 37 degC for 24 hrs by agar diffusion method. In kind it is functional. The method in brief:
as §1

The test system of assay [12] is Mycolicibacterium vaccae. Kind of assay: Antimicrobial activity against Mycobacterium vaccae IMET assessed as inhibition zone at 37 degC for 24 hrs by agar diffusion method. In kind it is functional. The method in brief:
as §1

For assay [13], the system named is Pseudomonas aeruginosa. The assay can be described thus: Antimicrobial activity against Pseudomonas aeruginosa K799/WT assessed as faint inhibition zone at 37 degC for 24 hrs by agar diffusion method. In kind it is functional. Summed up:
as §2

Assay [14] concerns Pseudomonas aeruginosa. Kind of assay: Antimicrobial activity against Pseudomonas aeruginosa K799/61 assessed as faint inhibition zone at 37 degC for 24 hrs by agar diffusion method. In kind it is functional. The method in brief:
as §3

For assay [15], the system named is Micrococcus luteus. Kind of assay: Antimicrobial activity against Micrococcus luteus ATCC 10240 assessed as partially clear inhibition zone at 37 degC for 24 hrs by agar diffusion method. It counts as functional. Summed up:
(§4)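 Agar well diffusion. Each 9 mm well in nutrient or Mueller Hinton II agar received 50 μL of a 1.0 mM solution in DMSO:MeOH (1:9). Plates were incubated at 37 °C for 24 h. The inhibition zone diameter was read in mm, including the well. A "p" marks a partially clear zone or colonies inside the zone.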

The subject of assay [16] is Staphylococcus aureus. The assay can be described thus: Antimicrobial activity against Staphylococcus aureus SG511 assessed as inhibition zone at 5 ug/ml at 37 degC for 24 hrs by agar diffusion method. The settings on record: SG511, 24 h, read-out: IZ.
Assay [17] deals with Staphylococcus aureus. Kind of assay: Antimicrobial activity against Staphylococcus aureus Efs1 assessed as inhibition zone at 5 ug/ml at 37 degC for 24 hrs by agar diffusion method. The settings on record: Efs1, 24 h, read-out: IZ.
Assay [18] concerns Staphylococcus aureus. Kind of assay: Antimicrobial activity against Staphylococcus aureus Efs4 assessed as inhibition zone at 5 ug/ml at 37 degC for 24 hrs by agar diffusion method. The settings on record: Efs4, 24 h, read-out: IZ.
The subject of assay [19] is Micrococcus luteus. Kind of assay: Antimicrobial activity against Micrococcus luteus ATCC 10240 assessed as inhibition zone at 5 ug/ml at 37 degC for 24 hrs by agar diffusion method. It counts as functional. To be noted: ATCC 10240, 24 h, read-out: IZ. Summed up: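 Agar well diffusion with the control antibiotic dissolved in water at 5 μg/mL. 50 μL was placed in each 9 mm well in nutrient or Mueller Hinton II agar. Plates were incubated at 37 °C for 24 h, and the inhibition zone diameter was read in mm, including the well.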

For assay [20], the system named is Pseudomonas aeruginosa. The assay can be described thus: Antimicrobial activity against Pseudomonas aeruginosa K799/WT assessed as inhibition zone at 5 ug/ml at 37 degC for 24 hrs by agar diffusion method. The settings on record: read-out: IZ.
The test system of assay [21] is Pseudomonas aeruginosa. Kind of assay: Antimicrobial activity against Pseudomonas aeruginosa K799/61 assessed as inhibition zone at 5 ug/ml at 37 degC for 24 hrs by agar diffusion method. The settings on record: K799/61, 24 h, read-out: IZ.
The subject of assay [22] is Escherichia coli. Kind of assay: Antimicrobial activity against Escherichia coli SG458 assessed as inhibition zone at 5 ug/ml at 37 degC for 24 hrs by agar diffusion method. The settings on record: SG458, 24 h, read-out: IZ.
The subject of assay [23] is Mycolicibacterium vaccae. The assay can be described thus: Antimicrobial activity against Mycobacterium vaccae IMET assessed as inhibition zone at 5 ug/ml at 37 degC for 24 hrs by agar diffusion method. It counts as functional. To be noted: read-out: IZ. The method in brief:
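Ciprofloxacin dissolved in water at 5 μg/mL and filled into 9 mm wells in nutrient or Mueller Hinton II agar. Plates held at 37 °C for 24 h, after which the growth inhibition zone was read in mm.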

The test system of assay [24] is Bacillus subtilis. The assay can be described thus: microbe, parasite or virus in culture. To be noted: ATCC 6633, 24 h, read-out: IZ.
For assay [25], the system named is Staphylococcus aureus. Kind of assay: microbe, parasite or virus in culture. To be noted: 134/93, 24 h, read-out: IZ.
Assay [26] concerns Enterococcus faecalis. The assay can be described thus: microbe, parasite or virus in culture. To be noted: Enterococcus faecalis, 1528, 24 h, read-out: IZ.
In assay [27] the test system is Pseudomonas aeruginosa. The assay can be described thus: Antimicrobial activity against Pseudomonas aeruginosa K799/61 assessed as partially clear inhibition zone at 37 degC for 24 hrs by agar diffusion method. It counts as functional. Summed up:
as §3

Assay [28] concerns Staphylococcus aureus. Kind of assay: Antimicrobial activity against Staphylococcus aureus Efs1 assessed as partially clear inhibition zone at 37 degC for 24 hrs by agar diffusion method. In kind it is functional. The method in brief: as §3
Assay [29] relates to Staphylococcus aureus. The assay can be described thus: Antimicrobial activity against Staphylococcus aureus Efs4 assessed as partially clear inhibition zone at 37 degC for 24 hrs by agar diffusion method. In kind it is functional. Summed up: as §3
The subject of assay [30] is Micrococcus luteus. The assay can be described thus: Antimicrobial activity against Micrococcus luteus ATCC 10240 assessed as unclear inhibition zone at 37 degC for 24 hrs by agar diffusion method. It counts as functional. Summed up:
as §4

Assay [31] concerns Pseudomonas aeruginosa. Kind of assay: Antimicrobial activity against Pseudomonas aeruginosa K799/WT assessed as inhibition zone at 37 degC for 24 hrs by agar diffusion method. In kind it is functional. Summed up:
as §2

In assay [32] the test system is Escherichia coli. The assay can be described thus: Antimicrobial activity against Escherichia coli SG458 assessed as partially clear inhibition zone at 37 degC for 24 hrs by agar diffusion method. It counts as functional. Summed up: as §4

The text below walks through data of ChEMBL document CHEMBL3217698, “Syntheses and biological evaluation of new cephalosporin-oxazolidinone conjugates” (2010).

With `CC(=O)NC[C@H]1CN(c2ccc(N3CCN(C(=O)OCC4=C(C(=O)O)N5C(=O)[C@@H](NC(=O)Cc6ccccc6)[C@H]5SC4)CC3)c(F)c2)C(=O)O1`, the “inhibition zone (IZ)” value in assay [1] was found to be 42 mm; in [2], 45 mm; in [3], 34 mm; in [4], 40 mm; in assay [5], 30 mm; in [6], 17 mm. The “inhibition zone (IZ)” value in assay [7] came out at 23 mm; in assay [8], 38 mm; in assay [9], 15 mm; in [10], 24 mm; in assay [11] it was 33 mm; in [12] it was 30 mm. Further, the “inhibition zone (IZ)” value in [13] is recorded as 20 mm; in [14], 33 mm; in assay [15], 42 mm.

For the compound `O=C(O)c1cn(C2CC2)c2cc(N3CCNCC3)c(F)cc2c1=O` [CIPROFLOXACIN], the zone of inhibition at 5 µg/mL in assay [16] was 18 mm; in [17], 0 mm; in assay [18] it was 0 mm; in [19] it was 0 mm; in [20] it was 29 mm; in assay [21], 35 mm. The zone of inhibition at 5 µg/mL was determined as 34 mm in [22]; 23 mm in assay [23]; 31 mm in assay [24]; 0 mm in assay [25]; 15 mm in [26].

With `CC(=O)OC[C@H]1CN(c2ccc(N3CCN(C(=O)OCC4=C(C(=O)O)N5C(=O)[C@@H](NC(=O)Cc6ccccc6)[C@H]5SC4)CC3)c(F)c2)C(=O)O1`, the “inhibition zone (IZ)” value in assay [1] turned out to be 43 mm; in [2], 47 mm; in [3] it was 36 mm; in [4], 40 mm; in assay [5], 31 mm; in assay [6], 27 mm. In addition, the “inhibition zone (IZ)” value is recorded as 26 mm in [7]; 42 mm in [8]; 22 mm in assay [10]; 31 mm in assay [27]; 33 mm in assay [11]; 44 mm in assay [12]. In addition, in assay [13], the “inhibition zone (IZ)” value is given as 17 mm.

For the compound `CC(=O)NC[C@H]1CN(c2ccc(N3CCOCC3)c(F)c2)C(=O)O1` [LINEZOLID], the “inhibition zone (IZ)” value is reported as 33 mm in assay [1]; 37 mm in assay [2]; 35 mm in assay [3]; 34 mm in [4]; 39 mm in [28]; 35 mm in assay [5]. In addition, the “inhibition zone (IZ)” value in assay [29] is 39 mm; in assay [6], 42 mm; in assay [7], 34 mm; in assay [8], 38 mm; in assay [30] it was 45 mm; in assay [31], 0 mm. Further, the “inhibition zone (IZ)” value in [27] worked out at 10 mm; in assay [11] it was 23 mm; in [32] it was 28 mm; in assay [12] it was 52 mm.

Regarding `CC(=O)NC[C@H]1CN(c2ccc(N3CCNCC3)c(F)c2)C(=O)O1`, the “inhibition zone (IZ)” value worked out at 26 mm in assay [1]; 18 mm in assay [3]; 31 mm in assay [4]; 35 mm in [28]; 14 mm in [5]; 18 mm in [29]. The “inhibition zone (IZ)” value in assay [6] is listed as 25 mm; in assay [7], 25 mm; in [8], 23 mm; in [30] it was 30 mm; in assay [9] it was 11 mm; in assay [10], 20 mm. In addition, the “inhibition zone (IZ)” value was 14 mm in assay [32], 35 mm in assay [12], 18 mm in assay [13] and 30 mm in assay [14].

With `CC(=O)OCC1=C(C(=O)O)N2C(=O)[C@@H](NC(=O)Cc3ccccc3)[C@H]2SC1` [CEFALORAM], the “inhibition zone (IZ)” value came to 46 mm in assay [1]; 52 mm in [2]; 39 mm in assay [3]; 43 mm in assay [4]; 35 mm in assay [5]; 13 mm in [6]. The “inhibition zone (IZ)” value in assay [7] is listed as 23 mm; in [8], 38 mm; in assay [30], 44 mm; in assay [10], 23 mm; in [11], 35 mm; in assay [12], 0 mm. For the same compound, the “inhibition zone (IZ)” value in [13] is on record as 11 mm.

In the case of `CC(=O)OC[C@H]1CN(c2ccc(N3CCNCC3)c(F)c2)C(=O)O1`, the “inhibition zone (IZ)” value in [1] was 24 mm; in [2], 26 mm; in assay [3], 21 mm; in assay [4], 31 mm; in assay [5] it was 19 mm; in assay [29], 23 mm. The “inhibition zone (IZ)” value is 29 mm in assay [6]; 25 mm in assay [7]; 40 mm in assay [30]; 16 mm in [10]; 13 mm in assay [32]; 42 mm in assay [12]. For the same compound, the entries for the “inhibition zone (IZ)” value in assay [13], in assay [14] and in assay [15] were 15 mm, 26 mm and 31 mm, respectively.
